Values belong to the compound of their own block, whether it stands above or below them.
Tests used:
Aorta [1] = assay: Vasorelaxant activity in potassium depolarized guinea pig aorta assessed as inhibition of calcium-induced contraction at 50 uM after 30 mins; format: functional, Cavia porcellus; parameters: scale not given: the % may be the effect or the level left
Procedure, shortened: (§1)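 Guinea pig aortic strips depolarized with K+ (80 mM). Calcium-induced contraction measured; inhibition expressed as percent change from control, n = 3−5.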

Left cardiac atrium [2] = assay: Negative inotropic activity in potassium depolarized guinea pig left atrium assessed as reduction in developed tension after 30 mins; format: functional; conditions: Cavia porcellus, 0.5 h
Procedure, shortened: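 Guinea pig left atria electrically driven at 1 Hz. EC50 taken from log concentration−response curves by Litchfield and Wilcoxon probit analysis, n = 6−7. Not calculated when the maximum effect was below 50%.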

Right cardiac atrium [3] = assay: Negative chronotropic activity in potassium depolarized guinea pig right atrium assessed as reduction in atrial rate at 50 uM after 30 mins; format: functional, Cavia porcellus; parameters: scale not given: the % may be the effect or the level left
Left cardiac atrium [4] = assay: Negative inotropic activity in potassium depolarized guinea pig left atrium assessed as reduction in developed tension at 50 uM after 30 mins; format: functional, Cavia porcellus; parameters: scale not given: the % may be the effect or the level left
Left cardiac atrium [5] = assay: Negative inotropic activity in potassium depolarized guinea pig left atrium assessed as reduction in developed tension at 10^-5 M after 30 mins; format: functional, Cavia porcellus; parameters: scale not given: the % may be the effect or the level left
Aorta [6] = assay: Vasorelaxant activity in potassium depolarized guinea pig aorta assessed as inhibition of calcium-induced contraction at 10^-4 M after 30 mins; format: functional, Cavia porcellus; parameters: scale not given: the % may be the effect or the level left; procedure, shortened: as §1
Right cardiac atrium [7] = assay: Negative chronotropic activity in potassium depolarized guinea pig right atrium assessed as reduction in atrial rate at 10^-4 M after 30 mins; format: functional, Cavia porcellus; parameters: scale not given: the % may be the effect or the level left
[8] = Relaxant activity in potassium depolarized guinea pig ileum longitudinal smooth muscle assessed as inhibition of calcium-induced contraction at 50 uM after 30 mins; format: functional, Cavia porcellus; parameters: scale not given: the % may be the effect or the level left
[9] = Relaxant activity in potassium depolarized guinea pig ileum longitudinal smooth muscle assessed as inhibition of calcium-induced contraction after 30 mins; format: functional, tissue-based; conditions: Cavia porcellus, 0.5 h
Cytochrome P450 1A2 = target: T1, Cytochrome P450 1A2 (Homo sapiens, UniProt P05177); assay: Inhibition of CYP1A2 in human liver microsomes using phenacetin as substrate after 30 mins by LC-MS analysis
T1 sequence (P05177 whole entry): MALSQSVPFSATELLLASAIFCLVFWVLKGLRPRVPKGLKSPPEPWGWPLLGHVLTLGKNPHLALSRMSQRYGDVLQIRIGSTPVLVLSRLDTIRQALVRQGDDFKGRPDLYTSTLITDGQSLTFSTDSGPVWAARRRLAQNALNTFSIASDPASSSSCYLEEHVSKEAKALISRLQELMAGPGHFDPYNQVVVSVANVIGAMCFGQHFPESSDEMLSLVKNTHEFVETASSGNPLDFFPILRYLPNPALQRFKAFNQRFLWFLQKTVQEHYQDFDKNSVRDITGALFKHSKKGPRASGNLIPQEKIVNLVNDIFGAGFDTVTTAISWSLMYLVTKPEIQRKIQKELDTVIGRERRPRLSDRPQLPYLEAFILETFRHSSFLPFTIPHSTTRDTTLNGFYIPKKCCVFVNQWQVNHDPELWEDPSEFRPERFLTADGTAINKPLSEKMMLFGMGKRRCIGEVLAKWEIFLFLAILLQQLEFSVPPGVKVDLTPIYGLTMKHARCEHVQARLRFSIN

Liver microsome = assay: Stability in human liver microsomes at 1 uM after 2 to 60 mins by LC-MS analysis in absence of NADPH
Cytochrome P450 2C19 = Cytochrome P450 2C19 (Homo sapiens, UniProt P33261); assay: Inhibition of CYP2C19 in human liver microsomes using (S)-mephenytoin as substrate after 40 mins by LC-MS analysis
Chain of Cytochrome P450 2C19 (P33261 whole entry): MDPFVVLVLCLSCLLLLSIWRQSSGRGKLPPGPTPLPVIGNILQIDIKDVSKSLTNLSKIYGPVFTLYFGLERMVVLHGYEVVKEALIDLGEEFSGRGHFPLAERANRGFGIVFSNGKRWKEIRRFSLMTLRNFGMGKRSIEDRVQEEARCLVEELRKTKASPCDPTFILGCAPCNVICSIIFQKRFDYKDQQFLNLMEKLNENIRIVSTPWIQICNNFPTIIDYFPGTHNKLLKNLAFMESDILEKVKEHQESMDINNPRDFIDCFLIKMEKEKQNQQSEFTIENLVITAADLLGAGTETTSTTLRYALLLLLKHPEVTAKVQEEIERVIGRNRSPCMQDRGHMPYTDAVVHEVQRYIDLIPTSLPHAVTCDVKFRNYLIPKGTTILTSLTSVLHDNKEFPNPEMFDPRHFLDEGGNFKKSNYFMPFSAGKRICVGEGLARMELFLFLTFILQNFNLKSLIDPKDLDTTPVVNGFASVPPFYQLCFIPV

Cytochrome P450 3A4 [10] = target: T2, Cytochrome P450 3A4 (Homo sapiens, UniProt P08684); assay: Inhibition of CYP3A4 in human liver microsomes using testosterone as substrate after 5 mins by LC-MS analysis
T2 sequence (P08684 whole entry): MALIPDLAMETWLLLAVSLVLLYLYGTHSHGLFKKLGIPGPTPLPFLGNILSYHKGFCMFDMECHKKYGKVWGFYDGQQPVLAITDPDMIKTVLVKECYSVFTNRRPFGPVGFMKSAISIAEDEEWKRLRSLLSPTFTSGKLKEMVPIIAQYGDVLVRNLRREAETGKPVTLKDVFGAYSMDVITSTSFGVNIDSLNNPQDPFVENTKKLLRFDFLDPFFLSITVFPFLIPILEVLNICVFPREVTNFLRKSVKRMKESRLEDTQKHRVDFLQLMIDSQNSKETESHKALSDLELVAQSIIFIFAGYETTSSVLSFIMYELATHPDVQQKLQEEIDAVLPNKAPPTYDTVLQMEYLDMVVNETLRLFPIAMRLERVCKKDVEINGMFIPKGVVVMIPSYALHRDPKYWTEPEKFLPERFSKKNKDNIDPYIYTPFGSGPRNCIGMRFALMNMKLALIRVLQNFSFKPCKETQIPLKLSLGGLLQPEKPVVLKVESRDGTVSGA

Cytochrome P450 2C9 = Cytochrome P450 2C9 (Homo sapiens, UniProt P11712); assay: Inhibition of CYP2C9 in human liver microsomes using tolbutamide as substrate after 20 mins by LC-MS analysis
Chain of Cytochrome P450 2C9 (P11712 whole entry): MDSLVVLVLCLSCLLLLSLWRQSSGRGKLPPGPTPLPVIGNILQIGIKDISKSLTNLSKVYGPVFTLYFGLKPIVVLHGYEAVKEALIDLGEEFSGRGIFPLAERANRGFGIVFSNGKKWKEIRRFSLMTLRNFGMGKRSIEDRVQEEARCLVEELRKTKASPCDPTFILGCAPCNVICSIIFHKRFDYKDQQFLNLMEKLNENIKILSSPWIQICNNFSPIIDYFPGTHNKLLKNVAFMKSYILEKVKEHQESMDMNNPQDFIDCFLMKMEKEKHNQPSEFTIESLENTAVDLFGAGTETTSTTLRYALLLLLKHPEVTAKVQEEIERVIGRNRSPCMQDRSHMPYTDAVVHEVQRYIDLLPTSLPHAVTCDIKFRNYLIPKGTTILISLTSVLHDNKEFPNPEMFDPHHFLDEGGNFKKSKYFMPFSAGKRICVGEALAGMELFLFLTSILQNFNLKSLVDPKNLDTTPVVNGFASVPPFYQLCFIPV

Cytochrome P450 2D6 = Cytochrome P450 2D6 (Homo sapiens, UniProt P10635); assay: Inhibition of CYP2D6 in human liver microsomes using dextromethorphan as substrate after 10 mins by LC-MS analysis
Chain of Cytochrome P450 2D6 (P10635 whole entry): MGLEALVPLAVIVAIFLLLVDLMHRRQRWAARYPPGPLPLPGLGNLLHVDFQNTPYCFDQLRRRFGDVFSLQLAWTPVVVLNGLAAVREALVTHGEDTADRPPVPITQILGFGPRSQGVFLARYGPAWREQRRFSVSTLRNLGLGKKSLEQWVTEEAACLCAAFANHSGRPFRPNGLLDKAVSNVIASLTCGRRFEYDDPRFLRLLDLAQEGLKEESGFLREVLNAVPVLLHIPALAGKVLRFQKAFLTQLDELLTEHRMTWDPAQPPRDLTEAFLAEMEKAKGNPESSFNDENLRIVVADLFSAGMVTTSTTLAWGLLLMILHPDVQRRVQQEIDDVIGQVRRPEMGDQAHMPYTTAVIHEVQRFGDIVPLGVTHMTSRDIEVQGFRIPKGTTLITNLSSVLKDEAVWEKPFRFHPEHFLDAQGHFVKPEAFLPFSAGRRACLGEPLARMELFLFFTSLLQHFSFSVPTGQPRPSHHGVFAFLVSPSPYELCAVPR

Cytochrome P450 3A4 [11] = target: T2, Cytochrome P450 3A4; assay: Inhibition of CYP3A4 in human liver microsomes using midazolam as substrate after 4 mins by LC-MS analysis
[12] = Relaxant activity in potassium depolarized guinea pig ileum longitudinal smooth muscle assessed as inhibition of calcium-induced contraction at 10^-4 M after 30 mins; format: functional, Cavia porcellus; parameters: scale not given: the % may be the effect or the level left
in vitro = conditions: human, liver microsomes
Left cardiac atrium [13] = assay: Negative inotropic activity in potassium depolarized guinea pig left atrium assessed as reduction in developed tension at 10^-4 M after 30 mins; format: functional, Cavia porcellus; parameters: scale not given: the % may be the effect or the level left
[14] = Half life in human liver microsomes assessed as CYP-mediated compound degradation at 1 uM by LC-MS analysis

Compound: COc1ccc(C2(O)SC=C(C)n3c2noc3=O)cc1 (stereo not given)
Activity (Aorta [1]): 18% | EC50 (Left cardiac atrium [2]): 520 nM | Activity (Right cardiac atrium [3]): 12% | Activity (Left cardiac atrium [4]): 76%

Compound: COc1ccc(C2(OC(C)C)SC=C(C)n3c2noc3=O)cc1 (stereo not given)
EC50 (Left cardiac atrium [2]): 430 nM | Activity (Left cardiac atrium [5]): 69% | Activity (Aorta [6]): 11% | Activity (Right cardiac atrium [3]): 14%

Compound: O=c1onc2n1-c1ccccc1SC2(OCC(F)(F)F)c1ccc(Br)cc1 (stereo not given)
IC50 (Cytochrome P450 1A2): > 20 µM | Stability (Liver microsome): Stable | IC50 (Cytochrome P450 2C19): 10.8 µM | IC50 (Cytochrome P450 3A4 [10]): > 20 µM | IC50 (Cytochrome P450 2C9): > 20 µM | IC50 (Cytochrome P450 2D6): > 20 µM | IC50 (Cytochrome P450 3A4 [11]): > 20 µM

Second part, led by results:

EC50 (Left cardiac atrium [2]): 280 nM
Compound: O=c1onc2n1-c1ccccc1SC2(OCC1CCCCC1)c1ccccc1 (stereo not given)
Activity (Right cardiac atrium [7]): 6% | Activity (Aorta [6]): 3% | Activity (Left cardiac atrium [4]): 86%

EC50 (Left cardiac atrium [2]): 64 nM | IC50 [9]: 3.53 µM
Compound: COc1cccc(C2(OC(C)C)SC=C(C)n3c2noc3=O)c1 (stereo not given)
Activity [8]: 98% | Activity (Aorta [6]): 36% | Activity (Right cardiac atrium [3]): 2% | Activity (Left cardiac atrium [4]): 84%

IC50 (Cytochrome P450 1A2): > 20 µM | Stability (Liver microsome): Stable | IC50 (Cytochrome P450 2C19): 17 µM | IC50 (Cytochrome P450 3A4 [10]): > 20 µM | EC50 (Left cardiac atrium [2]): 95 nM | microsomal CLint at 1 µM (in vitro): 76 µL/min/mg | half-life at 1 µM [14]: 23 min | IC50 (Cytochrome P450 2C9): > 20 µM | IC50 (Cytochrome P450 2D6): > 20 µM | IC50 [9]: 10.3 µM | IC50 (Cytochrome P450 3A4 [11]): > 20 µM
Compound: COc1ccc(C2(OCC(F)(F)F)Sc3ccccc3-n3c2noc3=O)cc1 (stereo not given)
Activity [12]: 66% | Activity (Right cardiac atrium [7]): 19% | Activity (Left cardiac atrium [13]): 82% | Activity (Aorta [6]): 6%

IC50 (Cytochrome P450 1A2): > 20 µM | Stability (Liver microsome): Stable | IC50 (Cytochrome P450 2C19): 6.1 µM | IC50 (Cytochrome P450 3A4 [10]): > 20 µM | EC50 (Left cardiac atrium [2]): 210 nM | IC50 (Cytochrome P450 2C9): 19 µM | IC50 (Cytochrome P450 2D6): > 20 µM
Compound: CCOC1(c2ccccc2)Sc2ccccc2-n2c1noc2=O (stereo not given)
Activity (Left cardiac atrium [5]): 88% | Activity (Aorta [6]): 14% | Activity (Right cardiac atrium [3]): 7%
